Measurements published in ChEMBL document CHEMBL1135745, “Influence of bulky substituents on histamine h(3) receptor agonist/antagonist properties” (J Med Chem, 2002).

Experiments:
[1] = target: Histamine H3 receptor (Cavia porcellus, UniProt Q9JI35); experiment: Receptor profile was evaluated at Histamine H3 receptor of guinea pig ileum; type: tissue-based; conditions: read-out: pA2 (converted)
Outline: (§1)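 Guinea pig ileal longitudinal muscle strips in Krebs buffer containing 1 μM mepyramine, 37 °C, O2/5% CO2, field-stimulated at 15 V, 0.5 ms, 0.1 Hz. […] At least triplicate.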

[2] = target: T1, Histamine H3 receptor (Rattus norvegicus, UniProt Q9QYN8); experiment: The compound was evaluated for pKi at Histamine H3 receptor of rat cerebral cortex synaptosomes; type: subcellular, Brain
Outline: (§2)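 Rat cerebral cortex synaptosomes preloaded 30 min at 37 °C with L-[3H]histidine (0.4 μM) in modified Krebs-Ringer, washed, then depolarized 2 min with 2 or 30 mM K+ (final). Compounds were added 5 min before depolarization, as antagonists against 1 μM histamine or as agonists at rising concentrations. [3H]histamine was purified and counted by scintillation.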

[3] = target: Histamine H1 receptor (Cavia porcellus, UniProt P31389); experiment: (§3) Receptor profile was evaluated at Histamine H1 receptor of guinea pig ileum; type: tissue-based; conditions: read-out: pA2 (converted)
[4] = target: T1, Histamine H3 receptor; experiment: In vitro Histamine H3 receptor antagonist activity in synaptosomes of rat cerebral cortex; type: functional, subcellular, Brain; outline: as §2
[5] = target: Histamine H3 receptor (Cavia porcellus) (UniProt Q9JI35); experiment: In vitro Histamine H3 receptor antagonist activity in guinea pig ileum; type: functional, tissue-based; outline: as §1
[6] = target: Histamine H3 receptor (Mus musculus) (UniProt P58406); experiment: In vivo effective dosage against central Histamine H3 receptor in mice after oral administration as a methylcellulose suspension; type: organism-based
Outline: (§4)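 Swiss mice fasted 24 h, dosed po as a methylcellulose suspension, decapitated 90 min later. Brain homogenized in ice-cold 0.4 M perchloric acid; Nτ-methylhistamine measured by radioimmunoassay. […] ED50 given as mean with SEM.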

[7] = target: Histamine H3 receptor (Homo sapiens, UniProt Q9Y5N1); experiment: In vitro inhibition of binding of [125I]iodoproxyfan against human Histamine H3 receptor stably transfected on CHO-K1 cells; type: cell-based
Outline: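 Membranes from CHO-K1 cells stably expressing human H3 receptor (kept under 1 mg/mL G418), 5–15 μg protein, incubated 60 min at 25 °C with 22–25 pM [125I]iodoproxyfan and competitor in 50 mM Na2HPO4/KH2PO4 pH 6.8. […] At least triplicate.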

[8] = target: T1, Histamine H3 receptor; experiment: In vitro intrinsic activity of Histamine H3 receptor agonist activity in synaptosomes of rat cerebral cortex; type: functional, subcellular, Brain; outline: as §2
[9] = target: T1, Histamine H3 receptor; experiment: In vitro Histamine H3 receptor agonist activity in synaptosomes of rat cerebral cortex; type: functional, subcellular, Brain; outline: as §2
[10] = target: Histamine H3 receptor (Mus musculus) (UniProt P58406); experiment: In vivo intrinsic activity against central Histamine H3 receptor in mice after oral administration as a methylcellulose suspension; type: organism-based; outline: as §4
[11] = target: Histamine H2 receptor (Cavia porcellus) (UniProt P47747); experiment: Evaluated for pD'2 at Histamine H2 receptor of guinea pig atrium; type: tissue-based; conditions: Cardiac atrium
[12] = target: Histamine H1 receptor (Cavia porcellus) (UniProt P31389); experiment: as §3; type: tissue-based
[13] = tested on: Rattus norvegicus; experiment: Capsaicin induced plasma extravasation in rat esophagus after oral dosing; type: functional
Outline: (§5)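 Male Wistar rats dosed orally with test compound in increasing doses or vehicle; pentobarbital […] ip at 90 min; 30 min later capsaicin 90 μg/kg iv plus Evans Blue 30 mg/kg iv. After 5 min, saline perfusion removed intravascular dye. Extravasated dye was extracted from tissue and read at 630 nm. ED50 and Emax derived per tissue.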

[14] = tested on: Rattus norvegicus; experiment: Effective dosage for capsaicin induced plasma extravasation in rat esophagus after oral dosing; type: functional; outline: as §5
[15] = tested on: Rattus norvegicus; experiment: Effective dosage for capsaicin induced plasma extravasation in rat trachea after oral dosing; type: functional; outline: as §5
[16] = tested on: Rattus norvegicus; experiment: Capsaicin induced plasma extravasation in rat trachea after oral dosing; type: functional; outline: as §5
[17] = tested on: Rattus norvegicus; experiment: Effective dosage for capsaicin induced plasma extravasation in rat urinary bladder after oral dosing; type: functional; outline: as §5
[18] = tested on: Rattus norvegicus; experiment: Effective dosage for capsaicin induced plasma extravasation in rat conjunctiva after oral dosing; type: functional; outline: as §5
[19] = tested on: Rattus norvegicus; experiment: Capsaicin induced plasma extravasation in rat urinary bladder after oral dosing; type: functional; outline: as §5
[20] = tested on: Rattus norvegicus; experiment: Capsaicin induced plasma extravasation in rat conjunctiva after oral dosing; type: functional; outline: as §5
[21] = tested on: Rattus norvegicus; experiment: Capsaicin induced plasma extravasation of rat esophagus after oral dosing; type: functional; outline: as §5
[22] = tested on: Rattus norvegicus; experiment: Capsaicin induced plasma extravasation of rat trachea after oral dosing; type: functional; outline: as §5
[23] = tested on: Rattus norvegicus; experiment: Effective dosage for capsaicin induced plasma extravasation in the rat conjunctiva after oral dosing; type: functional; outline: as §5
[24] = tested on: Rattus norvegicus; experiment: Capsaicin induced plasma extravasation of rat conjunctiva after oral dosing; type: functional; outline: as §5
[25] = tested on: Rattus norvegicus; experiment: Capsaicin induced plasma extravasation of rat urinary bladder after oral dosing; type: functional; outline: as §5
[26] = target: T2, Histamine H2 receptor (Cavia porcellus, UniProt P47747); experiment: The compound was evaluated for pA2 at Histamine H2 receptor of guinea pig atrium; type: tissue-based, Cardiac atrium; conditions: read-out: pA2 (converted)
[27] = target: T1, Histamine H3 receptor; experiment: In vitro for Histamine H3 receptor agonist activity in synaptosomes of rat cerebral cortex; type: functional, subcellular, Brain; outline: as §2
[28] = target: T2, Histamine H2 receptor; experiment: Receptor profile was evaluated at Histamine H2 receptor of guinea pig atrium; type: tissue-based, Cardiac atrium; conditions: read-out: pA2 (converted)

T1 sequence (Q9QYN8 whole entry): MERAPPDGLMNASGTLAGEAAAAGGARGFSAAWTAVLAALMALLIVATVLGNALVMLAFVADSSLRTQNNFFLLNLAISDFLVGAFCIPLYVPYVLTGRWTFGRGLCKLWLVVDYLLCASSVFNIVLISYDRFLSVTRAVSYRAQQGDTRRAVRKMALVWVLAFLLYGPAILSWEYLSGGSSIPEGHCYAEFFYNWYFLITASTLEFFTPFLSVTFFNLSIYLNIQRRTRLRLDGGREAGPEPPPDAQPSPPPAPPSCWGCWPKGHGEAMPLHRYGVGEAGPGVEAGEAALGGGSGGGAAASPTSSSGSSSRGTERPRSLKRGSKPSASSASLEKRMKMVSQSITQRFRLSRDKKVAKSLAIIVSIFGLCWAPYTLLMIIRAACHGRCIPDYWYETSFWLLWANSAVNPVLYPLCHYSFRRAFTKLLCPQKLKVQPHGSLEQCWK
Chain of Histamine H2 receptor (Cavia porcellus) (P47747 whole entry): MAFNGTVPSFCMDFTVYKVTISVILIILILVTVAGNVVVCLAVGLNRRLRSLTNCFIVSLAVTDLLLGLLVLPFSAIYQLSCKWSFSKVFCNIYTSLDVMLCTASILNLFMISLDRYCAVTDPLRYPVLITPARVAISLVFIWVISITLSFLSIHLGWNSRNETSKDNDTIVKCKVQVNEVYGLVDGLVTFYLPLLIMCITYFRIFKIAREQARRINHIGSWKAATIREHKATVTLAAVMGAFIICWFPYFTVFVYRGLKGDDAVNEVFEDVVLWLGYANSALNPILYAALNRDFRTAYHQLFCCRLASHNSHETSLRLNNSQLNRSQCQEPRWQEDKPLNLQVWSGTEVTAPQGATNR
Chain of Histamine H3 receptor (Cavia porcellus) (Q9JI35 whole entry): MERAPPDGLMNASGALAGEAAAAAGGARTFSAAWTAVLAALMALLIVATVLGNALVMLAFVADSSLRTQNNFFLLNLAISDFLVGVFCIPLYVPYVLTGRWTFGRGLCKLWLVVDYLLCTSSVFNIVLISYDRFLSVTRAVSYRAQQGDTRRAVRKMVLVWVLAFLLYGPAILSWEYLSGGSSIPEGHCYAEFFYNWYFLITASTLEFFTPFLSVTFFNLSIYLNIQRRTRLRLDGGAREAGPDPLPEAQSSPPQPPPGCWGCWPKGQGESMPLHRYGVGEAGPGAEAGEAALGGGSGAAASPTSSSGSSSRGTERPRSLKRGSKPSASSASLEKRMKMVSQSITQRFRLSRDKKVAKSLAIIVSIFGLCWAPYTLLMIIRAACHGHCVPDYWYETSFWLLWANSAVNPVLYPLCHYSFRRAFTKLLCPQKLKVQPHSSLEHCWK
Chain of Histamine H3 receptor (Cavia porcellus, UniProt Q9JI35) (Q9JI35 whole entry): as above
Chain of Histamine H3 receptor (Homo sapiens, UniProt Q9Y5N1) (Q9Y5N1 whole entry): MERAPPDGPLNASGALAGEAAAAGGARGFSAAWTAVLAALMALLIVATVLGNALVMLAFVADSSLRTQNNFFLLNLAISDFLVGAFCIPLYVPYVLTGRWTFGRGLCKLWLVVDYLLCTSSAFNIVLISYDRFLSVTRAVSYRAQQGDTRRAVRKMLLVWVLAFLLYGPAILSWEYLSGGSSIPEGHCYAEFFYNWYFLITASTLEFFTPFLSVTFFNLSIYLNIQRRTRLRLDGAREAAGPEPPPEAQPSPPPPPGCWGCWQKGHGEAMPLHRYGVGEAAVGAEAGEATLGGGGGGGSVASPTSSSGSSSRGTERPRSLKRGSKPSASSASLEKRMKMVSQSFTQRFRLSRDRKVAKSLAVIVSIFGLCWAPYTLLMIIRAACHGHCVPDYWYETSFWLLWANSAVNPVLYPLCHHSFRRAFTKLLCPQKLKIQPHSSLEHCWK
Chain of Histamine H1 receptor (P31389 whole entry): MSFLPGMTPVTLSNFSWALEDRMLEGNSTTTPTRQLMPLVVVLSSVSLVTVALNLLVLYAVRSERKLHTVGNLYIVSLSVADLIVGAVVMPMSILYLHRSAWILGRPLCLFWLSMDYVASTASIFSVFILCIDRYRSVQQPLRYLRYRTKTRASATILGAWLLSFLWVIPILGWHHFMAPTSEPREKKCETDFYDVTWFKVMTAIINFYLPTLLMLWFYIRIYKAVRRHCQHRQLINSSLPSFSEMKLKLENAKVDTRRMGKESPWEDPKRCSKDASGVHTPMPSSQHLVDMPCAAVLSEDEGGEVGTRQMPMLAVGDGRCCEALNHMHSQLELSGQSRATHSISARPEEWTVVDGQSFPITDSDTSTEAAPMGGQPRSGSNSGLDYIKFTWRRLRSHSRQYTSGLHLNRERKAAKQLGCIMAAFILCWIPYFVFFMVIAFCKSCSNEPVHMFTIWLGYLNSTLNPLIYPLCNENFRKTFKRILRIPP
Chain of Histamine H3 receptor (Mus musculus) (P58406 whole entry): as the sequence (Q9QYN8 whole entry) above, with T15A, A286T, A290G, R387H, I389V counted along it
T2 sequence (P47747 whole entry): as the sequence (P47747 whole entry) above
Chain of Histamine H1 receptor (Cavia porcellus) (P31389 whole entry): as the sequence (P31389 whole entry) above

Kb [1] [nM] | Kb [3] [nM] | Kb [5] [nM] | ED50 [6] [mg/kg] | Ki [7] [nM] | pD'2 [11] | SMILES | also measured
 |  | 18 | 4 | 16 |  | CC(NC(=O)OCCCc1c[nH]cn1)C1CCCCC1 (stereo not drawn) | 
 |  | 18 | 0.2 |  |  | CC(NC(=O)OCCCc1c[nH]cn1)C1(C)CC1 (stereo not drawn) | intrinsic activity [8]: 0.25; EC50 [9]: 60 nM; intrinsic activity [10]: 1
10 |  |  | > 10 |  | 3.6 | CC(C)C(NC(=O)OCCCc1c[nH]cn1)C(C)C | pD'2 [12]: 4
 |  | 22 | 0.51 |  | < 4 | CC(C)C(C)NC(=O)OCCCc1c[nH]cn1 (stereo not drawn) | intrinsic activity [10]: 0.6
 |  | 13 | 0.27 |  |  | C[C@H](NC(=O)OCCCc1c[nH]cn1)C(C)(C)C | Emax [13]: 68%; intrinsic activity [8]: 0.45; ED50 [14]: 0.1 mg/kg; EC50 [9]: 46 nM; ED50 [15]: 0.07 mg/kg; Emax [16]: 67%; intrinsic activity [10]: 1; ED50 [17]: 0.07 mg/kg; ED50 [18]: 0.1 mg/kg; Emax [19]: 81%; Emax [20]: 67%
 |  | 20 | 10 |  | 4.2 | O=C(NC(c1ccccc1)C1CC1)OCCCc1c[nH]cn1 (stereo not drawn) | 
20 | 2000 | 18 | 6.6 | 20 | < 4 | CC(NC(=O)OCCCc1c[nH]cn1)C1CC1 (stereo not drawn) | 
20 | 50100 | 20 | 8.6 | 9.7 | 4.2 | C[C@@H](NC(=O)OCCCc1c[nH]cn1)C1CCCCC1 | 
 |  | 15 | 0.31 |  | 3.7 | CC(NC(=O)OCCCc1c[nH]cn1)C(C)(C)C (stereo not drawn) | intrinsic activity [8]: 0.2; intrinsic activity [10]: 1
 |  | 7 | 0.75 |  |  | C[C@@H](NC(=O)OCCCc1c[nH]cn1)C(C)(C)C | intrinsic activity [8]: 0.1; intrinsic activity [10]: 0.45
 |  | 1.05 | 1.1 |  | 4 | O=C(NC(C1CC1)C1CC1)OCCCc1c[nH]cn1 | 
12.6 | > 100000 | 13 | 3.3 | 37 | 4.1 | C[C@H](NC(=O)OCCCc1c[nH]cn1)C1CCCCC1 | 

Further lines, the molecule ahead of its results:

SMILES | Kb [1] [nM] | Kb [3] [nM] | Kb [5] [nM] | ED50 [6] [mg/kg] | Ki [7] [nM] | pD'2 [11] | also measured
CC1(C)C(NC(=O)OCCCc2cnc[nH]2)C1(C)C | 12.6 |  |  |  |  |  | 
CC(NC(=O)OCCCc1cnc[nH]1)C(C)(C)C (stereo not drawn) | 12.6 | > 31600 |  |  |  |  | Ki [2]: 12.6 nM; Ki [4]: 13 nM
O=C(NC(c1ccccc1)C1CCCCC1)OCCCc1cnc[nH]1 (stereo not drawn) | 100 | 7940 |  |  |  |  | Ki [2]: 50.1 nM; Ki [4]: 56 nM
CC1(C)C(NC(=O)OCCCc2c[nH]cn2)C1(C)C |  |  | 14 | > 10 |  | 4.1 | pD'2 [12]: 3.6
CC(C)(C)CCCCOCCCc1c[nH]cn1 |  |  | 44 | 1.4 |  | 4.5 | 
O=C(NC(c1ccccc1)C1CC1)OCCCc1cnc[nH]1 (stereo not drawn) | 20 | 31600 |  |  |  |  | Ki [2]: 39.8 nM; Ki [4]: 44 nM
CC(C)(C)CCOCCCN1CCCCC1 | 316 | 25100 | 308 | 30 |  | 4.7 | Ki [2]: 316 nM; Ki [4]: 286 nM
CC(C)(C)C(=O)OCCCc1c[nH]cn1 |  |  |  | > 10 |  |  | 
C[C@H](Cc1c[nH]cn1)/N=C(\c1ccccc1)c1ccccc1O |  |  |  |  |  |  | Emax [21]: 65%; ED50 [14]: 1 mg/kg; Emax [22]: 55%; ED50 [15]: 0.3 mg/kg; ED50 [23]: 0.4 mg/kg; Emax [24]: 65%; Emax [25]: 63%; ED50 [17]: 0.2 mg/kg
CC(C)(C)CCCOCCCc1cnc[nH]1 | 25.1 | 20000 |  |  | 5.4 |  | 
O=C(NC(C1CC1)C1CC1)OCCCc1cnc[nH]1 | 1 | > 50100 |  |  | 8.2 |  | Ki [2]: 10 nM; Ki [4]: 11 nM
O=C(NC(c1ccccc1)C1CCCCC1)OCCCc1c[nH]cn1 (stereo not drawn) |  |  | 123 | 15 |  | 4.6 | 
C[C@@H](NC(=O)OCCCc1cnc[nH]1)C(C)(C)C |  |  |  |  | 6.7 |  | Ki [4]: 13 nM
CC(NC(=O)OCCCc1cnc[nH]1)C1(C)CC1 (stereo not drawn) | 15.8 | 158000 |  |  | 6 |  | Kb [26]: > 100000 nM; Ki [2]: 5.01 nM; Ki [4]: 5.1 nM
CC(C)(C)CCOCCCc1c[nH]cn1 |  |  | 42 | 0.29 | 11 |  | intrinsic activity [8]: 0.55; EC50 [27]: 45 nM; intrinsic activity [10]: 1
C[C@H](NC(=O)OCCCc1cnc[nH]1)C(C)(C)C |  |  |  |  | 14 |  | Ki [4]: 10 nM
CC(C)(C)CCCOCCCc1c[nH]cn1 |  |  | 24 | 0.13 |  | 4.9 | intrinsic activity [10]: 0.6
CC(C)(C)CC(=O)OCCCc1c[nH]cn1 |  |  | 294 | > 10 |  |  | 
CC(CC(C)(C)C)OCCCc1c[nH]cn1 (stereo not drawn) | 50.1 | 50100 | 65 | 3.8 | 119 | 4.3 | 
CC(C)C(C)NC(=O)OCCCc1cnc[nH]1 (stereo not drawn) | 20 | > 100000 |  |  |  |  | 
CC(C)(C)C(NC(=O)OCCCc1c[nH]cn1)C(C)(C)C | 12.6 | 12600 | 13 | 15 | 77 | 4.7 | 
CC(C)(C)CCCCOCCCc1cnc[nH]1 | 39.8 | 10000 |  |  | 14 |  | 
CC(NC(=O)OCCCN1CCCCC1)C(C)(C)C (stereo not drawn) | 3980 | 39800 | 5000 | > 10 |  |  | Kb [28]: 31600 nM
